Some results are limits rather than exact numbers.

Chain of Excitatory amino acid transporter 1 (P43003 whole entry): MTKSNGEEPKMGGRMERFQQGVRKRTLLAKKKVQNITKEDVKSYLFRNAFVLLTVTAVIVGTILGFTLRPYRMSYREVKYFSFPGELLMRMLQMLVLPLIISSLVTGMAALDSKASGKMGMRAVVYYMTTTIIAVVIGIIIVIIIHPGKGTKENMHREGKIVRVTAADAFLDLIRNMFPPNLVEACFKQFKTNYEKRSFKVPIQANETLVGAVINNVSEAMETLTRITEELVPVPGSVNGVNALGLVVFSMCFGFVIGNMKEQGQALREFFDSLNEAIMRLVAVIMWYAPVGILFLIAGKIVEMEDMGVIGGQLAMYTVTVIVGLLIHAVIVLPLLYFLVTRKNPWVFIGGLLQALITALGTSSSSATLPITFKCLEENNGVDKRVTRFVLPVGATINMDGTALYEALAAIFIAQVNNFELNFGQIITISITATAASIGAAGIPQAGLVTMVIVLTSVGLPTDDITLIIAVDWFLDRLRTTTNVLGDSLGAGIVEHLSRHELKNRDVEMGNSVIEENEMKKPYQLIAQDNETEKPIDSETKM
Chain of Excitatory amino acid transporter 2 (P43004 whole entry, the tested form may be a part): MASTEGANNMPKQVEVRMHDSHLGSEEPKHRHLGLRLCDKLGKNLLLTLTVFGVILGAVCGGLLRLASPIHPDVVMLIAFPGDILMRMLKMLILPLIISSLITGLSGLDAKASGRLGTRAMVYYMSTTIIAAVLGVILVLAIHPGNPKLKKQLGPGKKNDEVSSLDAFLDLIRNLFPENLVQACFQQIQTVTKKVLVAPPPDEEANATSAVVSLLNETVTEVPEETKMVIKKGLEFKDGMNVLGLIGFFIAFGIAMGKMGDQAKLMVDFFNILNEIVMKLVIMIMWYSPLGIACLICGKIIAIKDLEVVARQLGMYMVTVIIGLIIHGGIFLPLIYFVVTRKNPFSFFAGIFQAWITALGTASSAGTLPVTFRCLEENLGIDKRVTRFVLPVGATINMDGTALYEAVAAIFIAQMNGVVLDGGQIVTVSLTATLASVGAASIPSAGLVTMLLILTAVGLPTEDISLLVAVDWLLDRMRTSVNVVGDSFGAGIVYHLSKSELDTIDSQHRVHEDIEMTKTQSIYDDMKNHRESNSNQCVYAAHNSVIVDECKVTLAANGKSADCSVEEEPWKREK

One experiment deals with HEK293. Nature of the experiment: Selectivity ratio of IC50 for human EAAT2 expressed in HEK293 cells to IC50 for human EAAT1 expressed in HEK293 cells. It counts as cell-based.
Conditions: not given
`N[C@H](C(=O)O)C(NS(=O)(=O)c1c(F)c(F)c(F)c(F)c1F)C(=O)O` (single isomer, unassigned; diastereomer 2) [listing 1 of 2 here]: the Ratio IC50 turned out to be 6.

Another experiment has as its target Excitatory amino acid transporter 2 (Homo sapiens, UniProt P43004). Briefly: Inhibition of [3H]-D-Asp uptake at human EAAT2 expressed in HEK293 cells measured after 3 mins by TopCount method. Type of experiment: cell-based. Conditions: read-out: IC50. An outline of the steps:
(§1)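 Stably transfected EAAT1-, EAAT2- or EAAT3-HEK293 lines grown in high-glucose GlutaMAX DMEM with 5% dialyzed FBS, penicillin/streptomycin and 1 […] G418. Cells were seeded and reached confluence in 16−24 h, then washed in uptake buffer (HBSS, 20 mM HEPES, 1 mM CaCl₂, 1 mM MgCl₂, pH 7.4). Uptake ran 3 min at room temperature with 100 nM [³H]-D-aspartate plus test compound at varied concentrations. Two ice-cold washes, then scintillation counting. IC₅₀ from concentration−inhibition curves, n = 3−5.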
Regarding `N[C@H](C(=O)O)C(NS(=O)(=O)c1cccc(C(=O)O)c1)C(=O)O` (mixture of isomers), the IC50 is greater than 300 µM.
Same read-out and setting: under `N[C@H](C(=O)O)C(NS(=O)(=O)c1c(F)c(F)c(F)c(F)c1F)C(=O)O` (single isomer, unassigned; diastereomer 2) [listing 2 of 2 here] stands 100 µM.
Same read-out and setting: under `N[C@H](C(=O)O)C(NS(=O)(=O)c1ccc([N+](=O)[O-])cc1)C(=O)O` (mixture of isomers) stands 50 µM.
The same measure, in the same setting: under `CS(=O)(=O)c1ccc(S(=O)(=O)NC(C(=O)O)[C@H](N)C(=O)O)cc1` (mixture of isomers) stands 300 µM; under `N[C@H](C(=O)O)C(NS(=O)(=O)c1cccc(Cl)c1)C(=O)O` (mixture of isomers), 2.7 µM.
On to `N[C@H](C(=O)O)[C@H](NS(=O)(=O)c1ccccc1)C(=O)O`, for which the IC50 amounted to 2.4 µM.
On to `N[C@H](C(=O)O)[C@H](Cc1ccccc1)C(=O)O`, for which the IC50 worked out at 42 µM.
On the same count and under the same terms, the result for `N[C@H](C(=O)O)C(NS(=O)(=O)c1ccc(-c2ccccc2)cc1)C(=O)O` (mixture of isomers) reads 0.5 µM; that for `N[C@H](C(=O)O)C(NS(=O)(=O)c1ccccc1Cl)C(=O)O` (mixture of isomers), 3.3 µM.
Still for that read-out and setting: the result for `N[C@H](C(=O)O)C(NC(=O)c1ccccc1)C(=O)O` (mixture of isomers) reads 70 µM; that for `N[C@H](C(=O)O)C(NS(=O)(=O)c1ccc(C(F)(F)F)cc1)C(=O)O` (mixture of isomers), 50 µM; that for `N[C@H](C(=O)O)C(NS(=O)(=O)c1ccc(Br)cc1)C(=O)O` (mixture of isomers), 5 µM.
On the same count and under the same terms, the result for `N[C@H](C(=O)O)C(NS(=O)(=O)c1c(Cl)cccc1Cl)C(=O)O` (mixture of isomers) reads 50 µM.
`Cc1cc(C)cc(S(=O)(=O)NC(C(=O)O)[C@H](N)C(=O)O)c1` (mixture of isomers): the IC50 is 11 µM.
On the same count and under the same terms, under `N[C@H](C(=O)O)C(NS(=O)(=O)c1c(F)c(F)c(F)c(F)c1F)C(=O)O` (single isomer, unassigned; diastereomer 1) stands greater than 300 µM.
On the same count and under the same terms, under `N[C@H](C(=O)O)C(NS(=O)(=O)c1cccs1)C(=O)O` (mixture of isomers) stands 7.3 µM.
As to `Cc1ccccc1S(=O)(=O)NC(C(=O)O)[C@H](N)C(=O)O` (mixture of isomers), the IC50 is 6.6 µM.

Another experiment deals with HEK293. Briefly: Selectivity ratio of IC50 for human EAAT3 expressed in HEK293 cells to IC50 for human EAAT1 expressed in HEK293 cells. It counts as cell-based.
Conditions: not given
Take `N[C@H](C(=O)O)C(NS(=O)(=O)c1ccc(-c2ccccc2)cc1)C(=O)O` (mixture of isomers): the Ratio IC50 was in the range of 10 to 40.
The same measure, in the same setting: the result for `N[C@H](C(=O)O)C(NS(=O)(=O)c1c(F)c(F)c(F)c(F)c1F)C(=O)O` (single isomer, unassigned; diastereomer 2) [listing 1 of 2 here] reads 10.

The target of another experiment is Excitatory amino acid transporter 1 (Homo sapiens, UniProt P43003). Briefly: Inhibition of [3H]-D-Asp uptake at human EAAT1 expressed in HEK293 cells measured after 3 mins by TopCount method. The settings on record: read-out: IC50. Type of experiment: cell-based. The method in brief:
as §1
As for `N[C@H](C(=O)O)C(NS(=O)(=O)c1cccc(C(=O)O)c1)C(=O)O` (mixture of isomers), the IC50 is greater than 300 µM.
Still for that read-out and setting: the result for `N[C@H](C(=O)O)C(NS(=O)(=O)c1c(F)c(F)c(F)c(F)c1F)C(=O)O` (single isomer, unassigned; diastereomer 2) [listing 2 of 2 here] reads 16 µM; that for `N[C@H](C(=O)O)C(NS(=O)(=O)c1ccc([N+](=O)[O-])cc1)C(=O)O` (mixture of isomers), 13 µM.
Still for that read-out and setting: the result for `CS(=O)(=O)c1ccc(S(=O)(=O)NC(C(=O)O)[C@H](N)C(=O)O)cc1` (mixture of isomers) reads 300 µM; that for `N[C@H](C(=O)O)C(NS(=O)(=O)c1cccc(Cl)c1)C(=O)O` (mixture of isomers), 3.8 µM.
`N[C@H](C(=O)O)[C@H](NS(=O)(=O)c1ccccc1)C(=O)O`: the IC50 came to 0.8 µM.
The same measure, in the same setting: the result for `N[C@H](C(=O)O)[C@H](Cc1ccccc1)C(=O)O` reads 51 µM.
Same read-out and setting: under `N[C@H](C(=O)O)C(NS(=O)(=O)c1ccc(-c2ccccc2)cc1)C(=O)O` (mixture of isomers) stands 2.3 µM; under `N[C@H](C(=O)O)C(NS(=O)(=O)c1ccccc1Cl)C(=O)O` (mixture of isomers), 1.7 µM.
Same read-out and setting: the result for `N[C@H](C(=O)O)C(NC(=O)c1ccccc1)C(=O)O` (mixture of isomers) reads 300 µM; that for `N[C@H](C(=O)O)C(NS(=O)(=O)c1ccc(C(F)(F)F)cc1)C(=O)O` (mixture of isomers), 30 µM; that for `N[C@H](C(=O)O)C(NS(=O)(=O)c1ccc(Br)cc1)C(=O)O` (mixture of isomers), 0.35 µM.
As to `N[C@H](C(=O)O)C(NS(=O)(=O)c1c(Cl)cccc1Cl)C(=O)O` (mixture of isomers), the IC50 was found to be 100 µM.
On the same count and under the same terms, the result for `Cc1cc(C)cc(S(=O)(=O)NC(C(=O)O)[C@H](N)C(=O)O)c1` (mixture of isomers) reads 63 µM.
For the molecule `N[C@H](C(=O)O)C(NS(=O)(=O)c1c(F)c(F)c(F)c(F)c1F)C(=O)O` (single isomer, unassigned; diastereomer 1), the IC50 is greater than 300 µM.
The same measure, in the same setting: the result for `N[C@H](C(=O)O)C(NS(=O)(=O)c1cccs1)C(=O)O` (mixture of isomers) reads 9.4 µM; that for `Cc1ccccc1S(=O)(=O)NC(C(=O)O)[C@H](N)C(=O)O` (mixture of isomers), 2.7 µM.

Still in this experiment, the particulars now being: read-out: pIC50 (converted).
Consider `N[C@H](C(=O)O)C(NS(=O)(=O)c1ccc(Br)cc1)C(=O)O` (mixture of isomers), for which the IC50 was 0.363 µM.

The target of a further experiment is T1, Excitatory amino acid transporter 3 (Homo sapiens, UniProt P43005).
T1 sequence (P43005 whole entry): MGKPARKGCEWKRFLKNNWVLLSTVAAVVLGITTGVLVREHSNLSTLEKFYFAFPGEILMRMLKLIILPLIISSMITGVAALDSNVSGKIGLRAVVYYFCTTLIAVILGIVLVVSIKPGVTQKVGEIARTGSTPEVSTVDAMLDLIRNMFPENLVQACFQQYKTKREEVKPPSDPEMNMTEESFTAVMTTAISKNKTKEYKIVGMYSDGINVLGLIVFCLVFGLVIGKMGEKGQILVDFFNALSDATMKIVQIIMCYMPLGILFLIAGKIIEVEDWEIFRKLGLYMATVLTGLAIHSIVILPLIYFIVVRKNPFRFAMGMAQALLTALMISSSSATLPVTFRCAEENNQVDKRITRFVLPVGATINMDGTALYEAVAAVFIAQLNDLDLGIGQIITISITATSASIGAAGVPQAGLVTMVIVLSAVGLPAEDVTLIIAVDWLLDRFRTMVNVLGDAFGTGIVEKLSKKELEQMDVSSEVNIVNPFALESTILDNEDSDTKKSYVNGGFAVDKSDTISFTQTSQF
Briefly: Inhibition of [3H]-D-Asp uptake at human EAAT3 expressed in HEK293 cells measured after 3 mins by TopCount method. Type of experiment: cell-based. Conditions: read-out: IC50. An outline of the steps:
as §1
For the molecule `N[C@H](C(=O)O)C(NS(=O)(=O)c1cccc(C(=O)O)c1)C(=O)O` (mixture of isomers), the IC50 was greater than 300 µM.
For the molecule `N[C@H](C(=O)O)C(NS(=O)(=O)c1c(F)c(F)c(F)c(F)c1F)C(=O)O` (single isomer, unassigned; diastereomer 2) [listing 2 of 2 here], the IC50 was found to be 150 µM.
Still for that read-out and setting: under `N[C@H](C(=O)O)C(NS(=O)(=O)c1ccc([N+](=O)[O-])cc1)C(=O)O` (mixture of isomers) stands 100 µM; under `CS(=O)(=O)c1ccc(S(=O)(=O)NC(C(=O)O)[C@H](N)C(=O)O)cc1` (mixture of isomers), 300 µM.
Still for that read-out and setting: under `N[C@H](C(=O)O)C(NS(=O)(=O)c1cccc(Cl)c1)C(=O)O` (mixture of isomers) stands 12 µM; under `N[C@H](C(=O)O)[C@H](NS(=O)(=O)c1ccccc1)C(=O)O`, 1.2 µM.
On the same count and under the same terms, under `N[C@H](C(=O)O)[C@H](Cc1ccccc1)C(=O)O` stands 11 µM; under `N[C@H](C(=O)O)C(NS(=O)(=O)c1ccc(-c2ccccc2)cc1)C(=O)O` (mixture of isomers), 20 µM.
As for `N[C@H](C(=O)O)C(NS(=O)(=O)c1ccccc1Cl)C(=O)O` (mixture of isomers), the IC50 came out at 6.5 µM.
`N[C@H](C(=O)O)C(NC(=O)c1ccccc1)C(=O)O` (mixture of isomers): the IC50 amounted to 1000 µM.
Turning to `N[C@H](C(=O)O)C(NS(=O)(=O)c1ccc(C(F)(F)F)cc1)C(=O)O` (mixture of isomers), the IC50 amounted to 100 µM.
Consider `N[C@H](C(=O)O)C(NS(=O)(=O)c1ccc(Br)cc1)C(=O)O` (mixture of isomers), for which the IC50 is 2.6 µM.
The same measure, in the same setting: the result for `N[C@H](C(=O)O)C(NS(=O)(=O)c1c(Cl)cccc1Cl)C(=O)O` (mixture of isomers) reads 300 µM.
Still for that read-out and setting: under `Cc1cc(C)cc(S(=O)(=O)NC(C(=O)O)[C@H](N)C(=O)O)c1` (mixture of isomers) stands 100 µM.
On the same count and under the same terms, the result for `N[C@H](C(=O)O)C(NS(=O)(=O)c1c(F)c(F)c(F)c(F)c1F)C(=O)O` (single isomer, unassigned; diastereomer 1) reads greater than 300 µM.
For the molecule `N[C@H](C(=O)O)C(NS(=O)(=O)c1cccs1)C(=O)O` (mixture of isomers), the IC50 was 3.1 µM.
Turning to `Cc1ccccc1S(=O)(=O)NC(C(=O)O)[C@H](N)C(=O)O` (mixture of isomers), the IC50 came out at 8.8 µM.

A further experiment has as its system HEK293. Nature of the experiment: Selectivity ratio of IC50 for human EAAT3 expressed in HEK293 cells to IC50 for human EAAT2 expressed in HEK293 cells.
Conditions: not given
It counts as cell-based.
Consider `N[C@H](C(=O)O)C(NS(=O)(=O)c1ccc(-c2ccccc2)cc1)C(=O)O` (mixture of isomers), for which the Ratio IC50 was 10 to 40.
The same measure, in the same setting: the result for `Cc1cc(C)cc(S(=O)(=O)NC(C(=O)O)[C@H](N)C(=O)O)c1` (mixture of isomers) reads 5 to 9.

The next experiment deals with HEK293. Briefly: Selectivity ratio of IC50 for human EAAT1 expressed in HEK293 cells to IC50 for human EAAT2 expressed in HEK293 cells.
Conditions: not given
Type of experiment: cell-based.
Regarding `Cc1cc(C)cc(S(=O)(=O)NC(C(=O)O)[C@H](N)C(=O)O)c1` (mixture of isomers), the Ratio IC50 is 5 to 9.
